The text below walks through data of ChEMBL document CHEMBL1151849, “Antioxidant hydroquinones substituted by beta-1,6-linked oligosaccharides in wheat germ” (J Nat Prod, 2009).

Active and inactive are the calls of the source. No cut-off for these calls is given here.

The nature of test [1]: Antioxidant activity assessed as trolox equivalents of ABTS radical scavenging activity by TEAC assay. Format: functional. The procedure, abridged:
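ABTS radical cation generated from 7 mM ABTS plus 2.5 mM K2S2O8 in water, kept dark at room temperature 16-18 h, then diluted in aqueous 50% EtOH to A734 0.70 ± 0.02. 10.0, 20.0 or 30.0 µL of 1.00 mM aqueous compound added to 2.00 mL radical solution. A734 decrease recorded from 15 s to 5 min. Calibration curves compared with Trolox, expressed as mM Trolox equivalent to 1 mM compound.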

The next test concerns Nucleic Acid. As to the kind of experiment: Protection against H2O2-induced DNA damaging activity of pBR322 assessed as induction of single stranded breaks by gel electrophoresis. The conditions noted are these: Escherichia coli. The procedure, abridged:
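pBR322 plasmid (100 ng) incubated 1 h at 37 °C in 100 mM sodium phosphate pH 7.4 with 0.3% H2O2 and 30, 100, 300 ng or 1 µg compound. Reaction volume was 12 µL. Analysed on a 0.7% agarose gel run 1.5 h at 80 V, stained with 0.5 µg/mL ethidium bromide for 15 min, then imaged under UV.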

Test [2] concerns Radical scavenging activity. Description: Antioxidant activity assessed as ABTS radical cation scavenging activity by TEAC assay.

`COc1cc(O)ccc1O[C@@H]1O[C@H](CO[C@@H]2O[C@H](CO[C@@H]3O[C@H](CO)[C@@H](O)[C@H](O)[C@H]3O)[C@@H](O)[C@H](O)[C@H]2O)[C@@H](O)[C@H](O)[C@H]1O`: the Activity in test [1] was 1.76.
Take `COc1cc(O[C@@H]2O[C@H](CO[C@@H]3O[C@H](CO[C@@H]4O[C@H](CO)[C@@H](O)[C@H](O)[C@H]4O)[C@@H](O)[C@H](O)[C@H]3O)[C@@H](O)[C@H](O)[C@H]2O)ccc1O`: the values for the Activity (in test [1]; with Nucleic Acid) were 0.97 and “Dose-dependent effect”, respectively. Moreover, the result in test [2] was Active.
In the case of `COc1cc(O[C@@H]2O[C@H](CO[C@@H]3O[C@H](CO)[C@@H](O)[C@H](O)[C@H]3O)[C@@H](O)[C@H](O)[C@H]2O)ccc1O`, the Activity in test [1] came to 0.94. Moreover, the result in test [2] was Active.
As to `COc1cc(O[C@@H]2O[C@H](CO[C@@H]3O[C@H](CO)[C@@H](O)[C@H](O)[C@H]3O)[C@@H](O)[C@H](O)[C@H]2O)cc(OC)c1O`, in test [1], the Activity worked out at 0.85. Moreover, the outcome in test [2] was Active.
As for `OC[C@H]1O[C@@H](OC[C@H]2O[C@@H](OC[C@H]3O[C@@H](Oc4ccc(O)cc4)[C@H](O)[C@@H](O)[C@@H]3O)[C@H](O)[C@@H](O)[C@@H]2O)[C@H](O)[C@@H](O)[C@@H]1O`, the Activity in test [1] was found to be 1.12.
Consider `COc1cc(O[C@@H]2O[C@H](CO[C@@H]3O[C@H](CO[C@@H]4O[C@H](CO[C@@H]5O[C@H](CO)[C@@H](O)[C@H](O)[C@H]5O)[C@@H](O)[C@H](O)[C@H]4O)[C@@H](O)[C@H](O)[C@H]3O)[C@@H](O)[C@H](O)[C@H]2O)ccc1O`, for which the Activity in test [1] was 0.88. The outcome in test [2] was Active.
As for `COc1cc(O[C@@H]2O[C@H](CO[C@@H]3O[C@H](CO[C@@H]4O[C@H](CO)[C@@H](O)[C@H](O)[C@H]4O)[C@@H](O)[C@H](O)[C@H]3O)[C@@H](O)[C@H](O)[C@H]2O)cc(OC)c1O`, the Activity in test [1] turned out to be 0.8. Moreover, the result in test [2] was Active.
